Data set [1] deals with T1, α7 nAChRs (Macaca mulatta, UniProt Q866A2). The data set can be described thus: [18F]ASEM PET blocking scans with nicotine, varenicline and cold ASEM. The settings on record: for receptor occupancy: Lassen plot.
The target in data set [2] is T2, α7 nAChRs (Homo sapiens, UniProt P36544). The settings on record: two subjects, initial [18F]ASEM human study ref 11; cited from earlier work.
Data set [3] can be described thus: Plasma free fraction. It is filed as in vitro ADME, human.
Data set [4] is described as follows: Parent [18F]ASEM in human arterial plasma. It is filed as in vivo. Conditions: for parent [18F]ASEM fraction of radioactivity in plasma: human arterial plasma. A digest of the protocol: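 Six healthy volunteers (5 M, 1 F; 26–51 y) received 317±87 MBq radiotracer as a 1-min slow bolus into a forearm vein. Manual radial-artery samples were taken over 180 min post-injection. Plasma was analysed by HPLC for parent fraction, giving the metabolite-corrected arterial input function, expressed as SUV.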

Data set [5] concerns the target T2, α7 nAChRs. The data set can be described thus: [18F]ASEM PET imaging in human brain, kinetic modeling and test-retest. Conditions: for K1 / VT / VT/fp: humans n=6; for VT TRV / VT/fp TRV: humans n=4. In kind it is in vivo.
Data set [6] is classed as in vivo, Macaca mulatta. Conditions: arterial plasma, 120 min post-injection, averaged across subjects, rhesus monkey.
The target in data set [7] is T1, α7 nAChRs. It is filed as in vivo. Conditions: 2TCM, rhesus monkey; for K1: average across all subjects and gray matter regions.
Data set [8] is described as follows: Plasma free fraction. It is filed as in vitro ADME, Macaca mulatta. Conditions: rhesus monkey plasma, ultrafiltration. A digest of the protocol:
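Plasma from arterial samples of anesthetized rhesus monkeys during radiotracer PET scans was tested. Free fraction was measured by ultrafiltration in triplicate for each scan.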

For data set [9], the target named is α7 nAChRs. The settings on record: full agonist ref 16, 17; cited from earlier work.
[10] abbreviates: 0.24 mg/kg nicotine, averaged across regions, one value per animal (two animals).
[11] abbreviates: 0.33 mg/kg varenicline, one value per animal (two animals).

Each structure is given as a SMILES string. pKi: −log10 of the molar value. Where “and” joins values, the source holds several entries; their conditions need not be identical. Identical values can stand only once. Like-named read-outs stand apart in the source and are kept apart here.

T1 sequence (Q866A2 23-502): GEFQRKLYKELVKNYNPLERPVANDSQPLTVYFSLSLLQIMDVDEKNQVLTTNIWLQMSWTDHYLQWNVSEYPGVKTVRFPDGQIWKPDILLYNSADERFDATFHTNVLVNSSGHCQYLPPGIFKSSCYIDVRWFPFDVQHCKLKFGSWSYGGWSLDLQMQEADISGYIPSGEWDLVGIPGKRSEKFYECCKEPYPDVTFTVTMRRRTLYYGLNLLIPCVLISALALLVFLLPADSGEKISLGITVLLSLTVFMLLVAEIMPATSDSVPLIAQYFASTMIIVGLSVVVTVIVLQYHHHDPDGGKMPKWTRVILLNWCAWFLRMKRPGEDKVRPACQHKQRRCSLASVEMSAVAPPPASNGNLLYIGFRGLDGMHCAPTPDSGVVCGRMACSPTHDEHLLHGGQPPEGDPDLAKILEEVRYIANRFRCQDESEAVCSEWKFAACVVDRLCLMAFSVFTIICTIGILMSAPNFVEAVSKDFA
T2 sequence (P36544 23-502): as the sequence (Q866A2 23-502) above, with S171N, K186R, M373V, A376V counted along it

Turning to `CN1CCC[C@H]1c1cccnc1` [nicotine], at α7 nAChRs [1] (setting [10]), the “change of [18F]ASEM VT” value was −0.1±6.7% and 5.3±9.1%; the “change of [18F]ASEM VT/fP” value is −7.2±6.2% and −3.0±8.4%.
On to `O=S1(=O)c2cc(N3CCN4CCC3CC4)ccc2-c2cccc([18F])c21` [[^18F]ASEM], for which the “test-retest variability of VT” value on α7 nAChRs [2] was 10.8±5.1%; on α7 nAChRs [5] (MA1, 120 min of data, four human subjects, all regions), 11.7±9.8%. For the same compound, in “Plasma free fraction [3]” (four human subjects), the “test-retest variation of plasma free fraction (fP)” value was −5.3±18.0%. Further, in the data set “Plasma free fraction [3]” (human plasma), the fP turned out to be 7.7±1.3%. Further, the “parent [18F]ASEM fraction of radioactivity in plasma” value in data set [4] (60 min after injection) is reported as 27.5±7.9%; in [4] (180 min post-injection), 8.8±1.6%. The “time of peak of parent [18F]ASEM curve in arterial plasma” value in [4] (humans) was determined as 1.25 min. Moreover, the “SUV of parent [18F]ASEM curve in arterial plasma at end of scans” value in [4] (humans, 180 min post-injection) stood at 0.47±0.08 SUV. Besides, the “peak SUV of parent [18F]ASEM curve in arterial plasma” value in data set [4] (humans, at 1.25 min) is recorded as 4.4±1.2 SUV. In addition, the VND on α7 nAChRs [1] (estimated from Lassen plots, one value per animal (two animals)) was 25.3 mL/cm^3 and 16.0 mL/cm^3. Moreover, the K1 at α7 nAChRs [5] (1TCM, Caudate) came out at 0.33±0.03 mL/cm^3 per min; at α7 nAChRs [5] (1TCM, Cerebellum), 0.36±0.08 mL/cm^3 per min; on α7 nAChRs [5] (1TCM, Frontal Cortex), 0.35±0.07 mL/cm^3 per min; at α7 nAChRs [5] (1TCM, Hippocampus), 0.26±0.04 mL/cm^3 per min; on α7 nAChRs [5] (1TCM, Occipital Cortex) it was 0.37±0.06 mL/cm^3 per min; at α7 nAChRs [5] (1TCM, Putamen) it was 0.39±0.10 mL/cm^3 per min. Besides, the K1 at α7 nAChRs [5] (1TCM, Thalamus) was 0.38±0.08 mL/cm^3 per min; at α7 nAChRs [7], 0.59±0.14 mL/cm^3·min^−1. Moreover, the VT at α7 nAChRs [5] (1TCM, Caudate) was 22.4±3.9 mL/cm^3; at α7 nAChRs [5] (1TCM, Cerebellum) it was 20.0±3.2 mL/cm^3; on α7 nAChRs [5] (1TCM, Frontal Cortex), 24.7±3.0 mL/cm^3; on α7 nAChRs [5] (1TCM, Hippocampus), 21.7±2.3 mL/cm^3; at α7 nAChRs [5] (1TCM, Occipital Cortex) it was 25.6±3.1 mL/cm^3; on α7 nAChRs [5] (1TCM, Putamen) it was 25.8±3.6 mL/cm^3. Besides, the VT was 26.1±3.7 mL/cm^3 on α7 nAChRs [5] (1TCM, Temporal Cortex); 26.6±3.3 mL/cm^3 at α7 nAChRs [5] (1TCM, Thalamus); 21.6±2.6 mL/cm^3 on α7 nAChRs [5] (MA1, Caudate); 19.6±2.5 mL/cm^3 at α7 nAChRs [5] (MA1, Cerebellum); 24.6±2.7 mL/cm^3 on α7 nAChRs [5] (MA1, Frontal Cortex); 21.7±2.1 mL/cm^3 at α7 nAChRs [5] (MA1, Hippocampus). Also, the VT on α7 nAChRs [5] (MA1, Occipital Cortex) was found to be 25.7±2.7 mL/cm^3; at α7 nAChRs [5] (MA1, Putamen) it was 25.4±3.0 mL/cm^3; at α7 nAChRs [5] (MA1, Temporal Cortex), 25.8±3.2 mL/cm^3; at α7 nAChRs [5] (MA1, Thalamus) it was 25.9±2.9 mL/cm^3. In addition, the “underestimation of VT with truncated data” value on α7 nAChRs [5] (60 min of data vs 180 min, humans) is 7.4±5.1%; on α7 nAChRs [5] (90 min of data vs 180 min, humans), 5.5±3.8%; on α7 nAChRs [5] (120 min of data vs 180 min, humans), 4.2±2.6%. In addition, the “VT TRV” value at α7 nAChRs [5] (MA1, Caudate) is 12.5±8.1%; at α7 nAChRs [5] (MA1, Cerebellum) it was 13.4±7.6%; on α7 nAChRs [5] (MA1, Frontal Cortex), 11.0±11.4%; at α7 nAChRs [5] (MA1, Hippocampus), 10.9±8.4%; at α7 nAChRs [5] (MA1, Occipital Cortex), 10.5±10.5%; at α7 nAChRs [5] (MA1, Putamen), 12.0±8.1%. For the same compound, the “VT TRV” value on α7 nAChRs [5] (MA1, Temporal Cortex) came out at 11.8±10.1%; on α7 nAChRs [5] (MA1, Thalamus) it was 11.0±6.4%. In addition, the “VT/fp TRV” value stood at 6.8±7.4% at α7 nAChRs [5] (MA1, Caudate); 7.8±6.2% at α7 nAChRs [5] (MA1, Cerebellum); 10.2±7.7% on α7 nAChRs [5] (MA1, Frontal Cortex); 8.0±7.8% on α7 nAChRs [5] (MA1, Hippocampus); 9.9±8.4% on α7 nAChRs [5] (MA1, Occipital Cortex); 7.8±7.5% on α7 nAChRs [5] (MA1, Putamen). Besides, the “VT/fp TRV” value came to 9.1±7.8% on α7 nAChRs [5] (MA1, Temporal Cortex) and 6.9±7.8% at α7 nAChRs [5] (MA1, Thalamus). In addition, the VT/fp on α7 nAChRs [5] (MA1, Caudate) turned out to be 288±72 mL/cm^3; on α7 nAChRs [5] (MA1, Cerebellum), 259±57 mL/cm^3; on α7 nAChRs [5] (MA1, Frontal Cortex) it was 326±66 mL/cm^3; on α7 nAChRs [5] (MA1, Hippocampus), 287±58 mL/cm^3; on α7 nAChRs [5] (MA1, Occipital Cortex), 339±70 mL/cm^3; on α7 nAChRs [5] (MA1, Putamen) it was 335±66 mL/cm^3. Moreover, the VT/fp turned out to be 342±75 mL/cm^3 at α7 nAChRs [5] (MA1, Temporal Cortex) and 343±75 mL/cm^3 on α7 nAChRs [5] (MA1, Thalamus). In addition, the “test-retest variation of VT/fP” value at α7 nAChRs [5] (MA1, four human subjects, all regions) is 9.3±7.3%. Besides, on α7 nAChRs [5] (human brain), the “peak SUV in brain” value is recorded as 3.0–4.5 SUV. Moreover, the “time of peak radioactivity concentration in brain” value at α7 nAChRs [5] (human brain, post-injection) lay in the range of 20 to 30 min. Further, the “pharmacological effects following administration” value at α7 nAChRs [5] (humans, administered mass 132±185 ng) is listed as “No detectable pharmacological effects”. In addition, the “VT higher than previously reported values” on α7 nAChRs [5] (humans, compared with ref 11) is on record as “roughly 15%”. In addition, in [6], the “parent fraction of total plasma radioactivity” value is reported as 16%. The k2 at α7 nAChRs [7] was 0.022 ± 0.010 min⁻¹. In addition, the “free fraction (fP) in plasma” value in the data set “Plasma free fraction [8]” is 14.9±1.1%.
As to `O=S1(=O)c2cc(N3CCN4CCC3CC4)ccc2-c2cccc(F)c21` [ASEM], the receptor occupancy on α7 nAChRs [1] (0.67 mg/kg cold ASEM, one animal) is 18.8% and 19%; on α7 nAChRs [1] (1.24 mg/kg cold ASEM, two animals) it was 36.7% and 40.2% and 37–40%.
In general, pKi refers to the Ki on a negative log10 scale, so that one unit is a factor of ten. For the compound `c1cnc2cc3c(cc2n1)[C@@H]1CNC[C@H]3C1` [varenicline], the pKi on α7 nAChRs [9] is 6.49. Also, on α7 nAChRs [1] (setting [11]), the “change of [18F]ASEM VT” value is −2.6±6.2% and 5.2±16.9%; the “change of [18F]ASEM VT/fP” value is −1.6±5.5% and −5.4±15.2%.
Take `O=S1(=O)c2ccc([18F])cc2-c2ccc(N3CCN4CCC3CC4)cc21` [[^18F]DBT-10]: in [6], the “parent fraction of total plasma radioactivity” value was found to be 30%. At α7 nAChRs [7], this compound returned a K1 of 0.66±0.11 mL/cm^3·min^−1 and a k2 of 0.024 ± 0.010 min⁻¹. Also, the “free fraction (fP) in plasma” value in the data set “Plasma free fraction [8]” was determined as 18.3±3.9%.
